Article PMC4793151 (Cell host & microbe, 2016)

What was measured:
[1] = system: H. pylori clinical isolates; assay: RIA of Le^b binding of clinical isolates preincubated with DTT; type: cell-based; settings: Helicobacter pylori, read-out: EC50, DTT-susceptibility of Le^b-binding
[2] = target: T1, BabA CBD of Alaskan strain A730 (Helicobacter pylori, UniProt O52269); assay: Monovalent binding affinity; settings: for Kd: A730
T1 sequence (O52269 45-480): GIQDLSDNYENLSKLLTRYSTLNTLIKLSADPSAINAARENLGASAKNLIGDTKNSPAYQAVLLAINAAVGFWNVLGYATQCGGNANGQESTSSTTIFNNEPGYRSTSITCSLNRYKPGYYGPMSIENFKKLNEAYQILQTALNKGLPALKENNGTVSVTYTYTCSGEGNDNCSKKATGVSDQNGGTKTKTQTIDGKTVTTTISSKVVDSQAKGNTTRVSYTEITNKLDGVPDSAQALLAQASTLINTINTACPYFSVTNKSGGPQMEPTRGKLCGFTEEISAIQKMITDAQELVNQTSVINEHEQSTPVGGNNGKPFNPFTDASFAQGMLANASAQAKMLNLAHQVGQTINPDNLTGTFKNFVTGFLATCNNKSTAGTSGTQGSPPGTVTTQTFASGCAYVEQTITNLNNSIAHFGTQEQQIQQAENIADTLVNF
Outline: (§1)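 BabA adhesin domain isoforms from strains A730 and P436, plus the strain 17875 reference domain, were expressed recombinantly in E. coli as outer-membrane- or periplasm-targeted proteins and purified by His-tag affinity. In vitro binding was measured by isothermal titration calorimetry: injection heats were integrated into a normalized binding isotherm.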

BabA^AD;DL1-S831 [3] = assay: ITC of BabA^AD; type: binding, Helicobacter pylori
[4] = target: T2, BabA^AD CL2 disulfide bond (Helicobacter pylori, UniProt O52269); assay: Quantitative MS of tryptic digests: CL2 disulfide reduction; type: biochemical
T2 sequence (O52269 45-480): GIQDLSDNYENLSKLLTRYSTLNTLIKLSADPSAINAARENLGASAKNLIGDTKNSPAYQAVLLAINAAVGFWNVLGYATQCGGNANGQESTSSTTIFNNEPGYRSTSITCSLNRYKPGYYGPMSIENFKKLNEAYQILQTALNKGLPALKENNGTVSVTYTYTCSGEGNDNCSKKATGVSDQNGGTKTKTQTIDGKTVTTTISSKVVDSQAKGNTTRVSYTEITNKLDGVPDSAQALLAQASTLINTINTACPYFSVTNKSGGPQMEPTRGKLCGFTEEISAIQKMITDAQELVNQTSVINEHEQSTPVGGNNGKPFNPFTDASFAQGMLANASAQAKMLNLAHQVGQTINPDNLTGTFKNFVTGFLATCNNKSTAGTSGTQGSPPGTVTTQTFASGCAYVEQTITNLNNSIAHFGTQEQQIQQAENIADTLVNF

H. pylori = H. pylori infection of Le^b-expressing transgenic mice; type: in vivo; settings: 2 week, 40 mg/day/animal in drinking water
[5] = system: H. pylori strain 17875/Leb; assay: RIA of 125I-labeled Le^b binding to bacterial cells exposed to reducing agent; type: cell-based, Helicobacter pylori; settings: 20 mg/mL NAC
[6] = system: FITC labeled H. pylori strain 17875/Leb; assay: In vitro detachment of adherent H. pylori from human gastric mucosa sections; type: cell-based, Helicobacter pylori
Outline: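 Human gastric mucosa tissue sections were first given FITC-labeled bacteria with no NAC for 2 hr, then washed in PBS-Tween. Bound bacteria were then exposed to N-acetylcysteine dilutions in SIA blocking buffer (10, 20, 100, 200 mg/mL) for 1 hr at 37°C. Slides were washed again in PBS-Tween and remaining adherent bacteria were quantified digitally by microscopy.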

[7] = system: FITC labeled H. pylori strain 17875/Leb; assay: In vitro inhibition of H. pylori adherence to human gastric mucosa sections; type: cell-based, Helicobacter pylori
Outline: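 FITC-labeled bacterial suspensions were mixed with N-acetylcysteine dilutions in SIA blocking buffer (0, 10, 20, 100 mg/mL) and incubated 1 hr at 37°C. They were then applied to human gastric mucosa tissue sections for 2 hr. Unbound cells were removed with PBS-Tween, and adherent bacteria were quantified digitally by microscopy relative to bacteria without NAC.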

[8] = system: human gastric mucosa sections; assay: Pretreatment of gastric sections; type: cell-based; settings: up to 200 mg/mL NAC
Outline: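 Human gastric mucosa sections were preincubated with N-acetylcysteine in SIA blocking buffer (0, 10, 20, 100, 200 mg/mL) for 2 hr at room temperature, then washed three times in PBS-Tween. FITC-labeled H. pylori 17875/Leb was applied for 2 hr and unbound cells were washed off with PBS-Tween. Bacterial binding was quantified digitally by microscopy.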

[9] = system: BabA CBD of Peruvian strain P436; assay: Monovalent binding affinity; parameters: species or system Helicobacter pylori; settings: P436 versus 17875 BabA
Outline: as §1

full-length BabA = target: T3, full-length BabA (Helicobacter pylori, UniProt O52269); assay: SPR of full-length BabA on Le^b-coated chip; type: binding
T3 sequence (O52269 21-741): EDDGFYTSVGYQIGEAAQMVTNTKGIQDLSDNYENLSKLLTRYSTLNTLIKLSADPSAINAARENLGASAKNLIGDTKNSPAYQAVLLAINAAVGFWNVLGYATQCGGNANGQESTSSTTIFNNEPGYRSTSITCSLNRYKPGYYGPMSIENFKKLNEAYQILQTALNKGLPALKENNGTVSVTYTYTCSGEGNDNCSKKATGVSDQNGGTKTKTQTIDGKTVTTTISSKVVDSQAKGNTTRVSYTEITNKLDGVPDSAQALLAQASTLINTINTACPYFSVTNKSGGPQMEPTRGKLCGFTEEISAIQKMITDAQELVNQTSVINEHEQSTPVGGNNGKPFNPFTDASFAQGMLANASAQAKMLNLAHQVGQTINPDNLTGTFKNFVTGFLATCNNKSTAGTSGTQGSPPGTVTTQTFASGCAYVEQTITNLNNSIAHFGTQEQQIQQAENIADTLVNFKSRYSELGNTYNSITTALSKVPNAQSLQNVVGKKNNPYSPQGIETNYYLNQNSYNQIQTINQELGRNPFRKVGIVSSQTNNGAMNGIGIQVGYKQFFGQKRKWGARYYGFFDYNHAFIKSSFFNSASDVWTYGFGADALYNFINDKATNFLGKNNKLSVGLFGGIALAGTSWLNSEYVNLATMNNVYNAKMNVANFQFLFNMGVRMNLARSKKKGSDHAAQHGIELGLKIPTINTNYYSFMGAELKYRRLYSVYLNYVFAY
Outline: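 Surface plasmon resonance on a chip carrying immobilized Leb. Full-length BabA was flowed over it at 500, 250, 125, 62.5, 31.3 and 15.7 nM. Raw sensorgrams were fitted to binding curves to derive Kd, the association rate constant ka and the dissociation rate constant kd, each reported with a ± spread.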

BabA = settings: ref Borén et al., 1993; cited from earlier work
BabA^AD;DL1-S831 [10] = assay: SPR competition of BabA^AD; type: binding, Helicobacter pylori; settings: 2-fold dilution series from 5 mM to 1 μM
[11] = target: T4, strain 17875 BabA adhesin domain (BabA^AD), residues 25-460 (Helicobacter pylori strain 17875, strain); assay: crystal structure
T4 chain: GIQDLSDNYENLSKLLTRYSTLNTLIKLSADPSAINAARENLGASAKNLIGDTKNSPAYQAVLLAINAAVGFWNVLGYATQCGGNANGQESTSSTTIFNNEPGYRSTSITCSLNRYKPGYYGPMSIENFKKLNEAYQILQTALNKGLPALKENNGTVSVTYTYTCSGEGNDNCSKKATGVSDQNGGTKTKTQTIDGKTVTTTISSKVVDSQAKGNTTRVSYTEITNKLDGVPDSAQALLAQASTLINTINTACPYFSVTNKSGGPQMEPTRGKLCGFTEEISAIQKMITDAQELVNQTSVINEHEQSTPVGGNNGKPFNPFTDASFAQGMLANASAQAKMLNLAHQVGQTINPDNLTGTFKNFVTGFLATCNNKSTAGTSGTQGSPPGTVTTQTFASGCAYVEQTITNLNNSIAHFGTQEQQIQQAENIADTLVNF

In the case of `O[C@@H](CS)[C@@H](O)CS` (racemic) [DTT, dithiothreitol], the EC50 [1] is reported as 2000 to 10000 µM.

Molecule `CC(=O)N[C@H]1[C@@H](O[C@H]2[C@@H](O)[C@@H](CO)O[C@@H](O[C@H]3[C@H](O)[C@@H](CO)O[C@@H](O[C@H]4[C@@H](O)[C@@H](CO)O[C@@H](O[C@H]5[C@H](O)[C@@H](O)C(O)O[C@@H]5CO)[C@@H]4O)[C@@H]3NC(C)=O)[C@@H]2O[C@@H]2O[C@@H](C)[C@@H](O)[C@@H](O)[C@@H]2O)O[C@H](CO)[C@H](O)[C@@H]1O` (stereo partly shown) [A6-1, A type 1 hexasaccharide] has a Kd [2] of 305 µM.

With `CC(=O)N[C@H]1[C@H](O[C@H]2[C@@H](O)[C@@H](CO)O[C@@H](O[C@H]3[C@H](O)[C@@H](O)C(O)O[C@@H]3CO)[C@@H]2O)O[C@H](CO)[C@@H](O[C@@H]2O[C@@H](C)[C@@H](O)[C@@H](O)[C@@H]2O)[C@@H]1O[C@@H]1O[C@H](CO)[C@H](O)[C@H](O[C@H]2O[C@H](CO)[C@H](O)[C@H](O)[C@H]2O)[C@H]1O[C@@H]1O[C@@H](C)[C@@H](O)[C@@H](O)[C@@H]1O` (stereo partly shown) [BLe^b7] the ITC binding (BabA^AD;DL1-S831 [3]; titration) was “no binding heat signal” and the Kd [2] was 93 µM.

With `CC(=O)N[C@@H](CS)C(=O)O` [NAC, N-acetyl-L-cysteine] the EC50 [4] was 55100 µM, the “fold lower neutrophil recruitment to the gastric mucosa” value (H. pylori) was 13 fold and the “fold reduction in H. pylori epithelial adherence” value (H. pylori) was 2 fold. For the same molecule, the “BabA-Le^b binding after incubation of bacteria” value [5] was “inactivated”, the bacterial detachment ([6]; 10 mg/mL NAC on sections with bound bacteria) was “undetectable” and the bacterial detachment ([6]; 20 mg/mL NAC on sections with bound bacteria) was 50%. For the same molecule, the bacterial detachment ([6]; 200 mg/mL NAC on sections with bound bacteria) was “over 90%”, the adherent bacteria ([7]; 10 mg/mL NAC preincubation) was 14% and the adherent bacteria ([7]; 20 mg/mL NAC preincubation) was “less than 5%”. The “inhibition of bacterial adherence” value ([7]; 20 mg/mL NAC, bacteria preincubated) was “almost eliminated”, the inhibition at 10000 µg/mL ([7]; Helicobacter pylori, read-out: inhibition of bacterial adherence) was 86% and the “effect of section pretreatment on bacterial binding” value [8] was “did not affect bacterial binding”.

For Le^b hexasaccharide, the “fold loss in monovalent binding affinity” value [9] was roughly 15 fold, the “Le^b binding of S831 DL1 graft” value (BabA^AD;DL1-S831 [3]; Figures 7B and S7A) was “active” and the “fold loss in monovalent binding affinity” value ([2]; A730 versus 17875 BabA) was roughly 20 fold. The “association rate constant ka” value (full-length BabA) was 610000 ± 140000 M⁻¹ s⁻¹, the Kd (full-length BabA; full-length protein) was 0.00039 µM and the “fold stronger binding to Le^b versus type 1 H neoglycoconjugates” value (BabA) was “about 2 fold”. The “suppression of binding to Le^b-coated SPR chip by soluble glycan” value (BabA^AD;DL1-S831 [10]) was “suppressed”.

B1: Nb-ER14 (VHH)
VHH: QVQLQESGGGLVQPGGSLRLSCAASGSIYSLIAMGWYRQAPGKEHELVATISSGSTTYYADSVKGRFTISRDNAKNTLYLQMNSLKPEDTAMYYCAAYSDRLTDCSNCEADYWGQGTQVTVS
B1: binds [11].

B2: Nb-ER19 (VHH)
VHH: QVQLQESGGGLVQPGGSLRLSCAASGSIFSGNVMGWYRQAPGKLREWVAAITPQGVPNYADSVKGRFTISRDNAKNMLYLQMSSLKPEDTALYYCNRLPNYRSWGQGTQVTVSS
B2: binds [11].
